Experimental data published in ChEMBL document CHEMBL1154688, “Selective Kv1.5 blockers: development of (R)-1-(methylsulfonylamino)-3-[2-(4-methoxyphenyl)ethyl]-4-(4-methoxyphenyl)-2-imidazolidinone (KVI-020/WYE-160020) as a potential treatment for atrial arrhythmia” (J Med Chem, 2009).
≈ marks a conversion by molar mass, not a printed value.

What was measured:
[1] = Aqueous solubility at pH 7.4 by direct UV method; type: physicochemical; conditions: aqueous medium
Procedure, shortened: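 Solubility measured in pH 7.4 buffer with direct UV read-out.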

[2] = biological target: Potassium voltage-gated channel subfamily A member 5 (Homo sapiens, UniProt P22460); assay: Inhibition of human Kv1.5 expressed in CHO cells by patch-clamp technique; type: cell-based
Sequence of Potassium voltage-gated channel subfamily A member 5 (P22460 whole entry): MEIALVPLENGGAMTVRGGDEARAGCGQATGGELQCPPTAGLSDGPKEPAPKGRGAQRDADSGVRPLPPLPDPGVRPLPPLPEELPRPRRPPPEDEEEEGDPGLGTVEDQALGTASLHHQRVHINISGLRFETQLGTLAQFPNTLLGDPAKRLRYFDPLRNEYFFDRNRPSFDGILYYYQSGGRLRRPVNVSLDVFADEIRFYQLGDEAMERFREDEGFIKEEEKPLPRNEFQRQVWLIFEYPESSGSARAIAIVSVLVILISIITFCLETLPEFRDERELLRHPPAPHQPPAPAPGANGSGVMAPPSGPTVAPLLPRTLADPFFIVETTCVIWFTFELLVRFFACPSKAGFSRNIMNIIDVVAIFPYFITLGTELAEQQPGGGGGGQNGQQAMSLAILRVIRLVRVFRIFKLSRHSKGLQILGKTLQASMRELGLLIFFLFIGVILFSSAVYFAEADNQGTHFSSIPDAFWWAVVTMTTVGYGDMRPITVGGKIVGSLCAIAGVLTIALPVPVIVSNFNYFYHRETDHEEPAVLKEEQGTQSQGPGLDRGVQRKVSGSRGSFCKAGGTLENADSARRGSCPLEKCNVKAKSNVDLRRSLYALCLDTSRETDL
Procedure, shortened: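 Human Kv1.5 stably expressed in CHO cells. IC50 was determined by automated patch clamp on the IonWorks platform.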

[3] = Metabolic stability in human liver microsomes assessed as half life; type: ADME, Microsome
Procedure, shortened: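 Test compound at 1 μM incubated with 1 mg/mL male beagle dog or male human liver microsomal protein. Half-life was determined from compound loss.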

CYP3A4 = CYP3A4 (Homo sapiens, UniProt P08684); assay: Inhibition of CYP3A4 at 3 uM by fluorescent method; type: ADME
Sequence of CYP3A4 (P08684 whole entry): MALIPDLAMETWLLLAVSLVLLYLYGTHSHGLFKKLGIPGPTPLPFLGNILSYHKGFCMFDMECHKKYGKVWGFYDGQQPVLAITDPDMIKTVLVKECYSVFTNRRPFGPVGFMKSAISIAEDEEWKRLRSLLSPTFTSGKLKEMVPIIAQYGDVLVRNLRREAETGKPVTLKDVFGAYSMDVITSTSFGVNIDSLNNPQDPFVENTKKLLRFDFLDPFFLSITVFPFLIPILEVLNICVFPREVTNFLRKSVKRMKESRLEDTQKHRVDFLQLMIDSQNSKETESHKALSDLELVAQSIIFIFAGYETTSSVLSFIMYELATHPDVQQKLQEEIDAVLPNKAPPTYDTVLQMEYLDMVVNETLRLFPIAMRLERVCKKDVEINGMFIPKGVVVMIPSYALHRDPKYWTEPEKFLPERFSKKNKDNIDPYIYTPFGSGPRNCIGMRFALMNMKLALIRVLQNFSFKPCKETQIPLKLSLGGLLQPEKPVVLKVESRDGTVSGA
Procedure, shortened: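 CYP3A4 inhibition measured by a fluorescent method.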

[4] = biological target: Voltage-gated inwardly rectifying potassium channel KCNH2 (Homo sapiens, UniProt Q12809); assay: Inhibition of human ERG by patch-clamp technique
Sequence of Voltage-gated inwardly rectifying potassium channel KCNH2 (Q12809 whole entry): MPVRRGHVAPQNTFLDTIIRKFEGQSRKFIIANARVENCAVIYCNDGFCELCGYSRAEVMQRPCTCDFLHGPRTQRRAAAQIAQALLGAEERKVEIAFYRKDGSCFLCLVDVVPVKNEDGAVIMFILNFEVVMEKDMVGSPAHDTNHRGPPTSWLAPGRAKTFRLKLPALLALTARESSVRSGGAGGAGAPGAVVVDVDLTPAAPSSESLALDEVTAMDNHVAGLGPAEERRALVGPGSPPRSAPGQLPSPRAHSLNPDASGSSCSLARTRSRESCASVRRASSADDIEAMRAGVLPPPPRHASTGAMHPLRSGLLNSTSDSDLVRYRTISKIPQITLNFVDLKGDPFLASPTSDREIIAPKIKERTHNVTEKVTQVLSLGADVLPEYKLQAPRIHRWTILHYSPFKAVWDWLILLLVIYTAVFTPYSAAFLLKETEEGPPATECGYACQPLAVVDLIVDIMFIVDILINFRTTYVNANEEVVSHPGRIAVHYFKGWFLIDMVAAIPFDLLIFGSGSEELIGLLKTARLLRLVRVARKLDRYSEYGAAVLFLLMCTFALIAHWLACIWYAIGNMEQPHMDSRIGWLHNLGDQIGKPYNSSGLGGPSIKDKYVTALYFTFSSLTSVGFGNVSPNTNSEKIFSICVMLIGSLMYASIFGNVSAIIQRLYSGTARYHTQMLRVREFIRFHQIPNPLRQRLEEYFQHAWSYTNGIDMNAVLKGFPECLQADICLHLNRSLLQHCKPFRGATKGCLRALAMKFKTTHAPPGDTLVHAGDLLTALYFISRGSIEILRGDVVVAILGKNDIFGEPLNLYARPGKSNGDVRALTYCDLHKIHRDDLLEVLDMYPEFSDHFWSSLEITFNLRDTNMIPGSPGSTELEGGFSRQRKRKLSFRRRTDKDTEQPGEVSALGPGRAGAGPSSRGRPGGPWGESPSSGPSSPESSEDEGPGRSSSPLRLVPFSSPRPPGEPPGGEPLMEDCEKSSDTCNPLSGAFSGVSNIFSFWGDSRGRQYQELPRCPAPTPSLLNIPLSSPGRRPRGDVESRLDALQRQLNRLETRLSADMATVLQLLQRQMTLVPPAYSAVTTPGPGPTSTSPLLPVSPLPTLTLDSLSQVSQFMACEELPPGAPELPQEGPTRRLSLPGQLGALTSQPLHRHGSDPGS

COc1ccc(CCCN2C(=O)N(NS(C)(=O)=O)C[C@H]2c2ccc(OC)cc2)cc1
solubility [1]: 15 µg/mL (≈ 34.6 µM) | IC50 [2]: 560 nM | half-life [3]: 12 min | inhibition at 3 µM (CYP3A4): 50% | IC50 [4]: 14300 nM

CCOc1ccc(CCN2C(=O)N(NS(C)(=O)=O)C[C@@H]2c2ccc(OC)cc2)cc1
solubility [1]: 43 µg/mL (≈ 99.2 µM) | IC50 [2]: 770 nM | half-life [3]: 17 min | inhibition at 3 µM (CYP3A4): 4%

COc1ccc(CCN2C(=O)N(NS(=O)(=O)CC#N)C[C@@H]2c2ccc(OC)cc2)cc1
solubility [1]: 100 µg/mL (≈ 225 µM) | IC50 [2]: 230 nM | half-life [3]: 21 min | inhibition at 3 µM (CYP3A4): 7% | IC50 [4]: 33000 nM

COc1ccc(CCN2C(=O)N(NS(=O)(=O)CF)C[C@@H]2c2ccc(OC)cc2)cc1
solubility [1]: 100 µg/mL (≈ 229 µM) | IC50 [2]: 900 nM | half-life [3]: 13 min | inhibition at 3 µM (CYP3A4): 0% | IC50 [4]: 28300 nM
